In publication PMC10240386 (Cell chemical biology, 2023):

Columns and labels:
[1] = system: intracellular Pf20S β5 with the β6^A117D mutation; assay: Intraparasitic hybrid activation and proteasome inhibition assay; type: cell-based, Plasmodium falciparum; details: ATZ4 700 nM, Dd2β6^A117D parasites, compared with WT
Method in brief: (§1)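 Dd2 wild-type and mutant lines grown synchronized to 5–8% parasitemia. Early-trophozoite infected erythrocytes pulsed 6 h with test compound (700 or 800 nM) or DMSO, then washed four times in complete medium. Parasites released with saponin, washed in cold PBS and lysed in 20 mM Tris-HCl, 5 mM MgCl2, 1 mM DTT, pH 7.4. Equal lysate amounts labeled with 2 µM MV151 for 1 h at 37°C, separated by SDS-PAGE and scanned on the TAMRA channel.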

Pf Dd2^WT = assay: Parasite growth inhibition assay, erythrocytic stage; type: cell-based, Plasmodium falciparum
Pf20Sβ5^A49S = assay: Blocking of MV151 labeling in parasite lysate; type: binding, Plasmodium falciparum; details: 1 h preincubation of Dd2β5^A49S lysate
Method in brief: (§2)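 Dd2 wild-type or mutant parasite pellets lysed on ice for 1 h in 50 mM Tris-HCl, 5 mM MgCl2, 1 mM DTT, pH 7.4, then centrifuged; protein quantified by BCA. 5–10 µg of lysate protein preincubated with test compound for 1 h at 37°C. MV151 added at 2 µM final for a further 1 h at 37°C, protected from light. Run on 12% Bis-Tris SDS-PAGE and scanned at Cy3/TAMRA (λex 532, λem 560 nm).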

[2] = system: intracellular Pf20S β5 with the β5^A49S mutation; assay: Intraparasitic hybrid activation and proteasome inhibition assay; type: cell-based, Plasmodium falciparum; details: ATZ4 700 nM, Dd2β5^A49S parasites, compared with WT
Method in brief: as §1

HepG2 cells = assay: HepG2 cell viability assay; type: cell-based; details: Homo sapiens, HepG2, 72 h, read-out: HepG2
Dd2β6^A117D = assay: Parasite growth inhibition assay, erythrocytic stage; type: cell-based, Plasmodium falciparum
Dd2β5^A49S = assay: as above; type: cell-based, Plasmodium falciparum
human i-20S β5i = human i-20S β5i (Homo sapiens, UniProt P20618+P28062); assay: Proteasome IC50 determination, human i-20S β5i; type: biochemical
Method in brief: (§3)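 Human i-20S (0.4 nM) assayed in 20 mM HEPES, 0.5 mM EDTA, 0.1 mg/mL BSA, pH 7.5, with 0.02% SDS and 15 µM Ac-ANW-AMC. Pf20S (1 nM) assayed in 50 mM Tris, 5 mM MgCl2, 1 mM DTT, pH 7.4, with 12 nM PA28α, 0.5 µM WLW-VS and 25 µM suc-LLVY-AMC. Test compound given as a 3-fold series, 100–0.0017 µM final. AMC read at 360/460 nm for 1–2 h; velocities fitted to a dose-response equation. Run in duplicate or triplicate.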

human c-20S β5c = human c-20S β5c (Homo sapiens, UniProt P20618+P28074); assay: Proteasome IC50 determination, human c-20S β5c; type: biochemical
Method in brief: as §3, with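 “c-20S (0.2” for “i-20S (0.4”, “25” for “15”, “suc-LLVY-AMC.” for “Ac-ANW-AMC.”, “h; linear” for “h;”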

[3] = system: DHA-resistant clones DR1, DR2, DR4 derived from Dd2; assay: Standard 72-h in vitro assay on DHA-resistant clones; type: cell-based, Plasmodium falciparum; details: standard 72-h assay
Pf20S β5 = Pf20S β5 (Plasmodium falciparum, UniProt A0A5K1K7U1+Q8IJT1); assay: biochemical; type: biochemical
[4] = system: P. berghei G2025^R551T (K13^R551T); assay: Modified Peters' 4-day suppressive test for recrudescence, ART-resistant strain; type: in vivo, Swiss Webster mice; details: ART 50 mg/kg, ATZ4 100 mg/kg i.p. day 0 to day 2
Dd2β6^A117DK13^R539T = assay: Parasite growth inhibition, dual resistant strain; type: cell-based, Plasmodium falciparum
[5] = system: Pf20S β5 in lysate of Dd2^WT; assay: Blocking of MV151 labeling in parasite lysate; type: binding, Plasmodium falciparum; details: 1 h preincubation of Dd2^WT lysate
Method in brief: as §2

Pf20Sβ6^A117D = assay: Blocking of MV151 labeling in parasite lysate; type: binding, Plasmodium falciparum; details: 1 h preincubation of Dd2β6^A117D lysate
Method in brief: as §2

P. berghei ANKA lux = assay: In vivo efficacy in mice infected with P. berghei ANKA lux; design: species or system Swiss Webster mice

C[C@H]1[C@@H](CC(=O)NCCCC(=O)N[C@@H](CC(=O)NC(C)(C)C)C(=O)NCCNC(=O)c2cc(-c3ccccc3F)ccc2F)O[C@@H]2O[C@@]3(C)CC[C@H]4[C@H](C)CC[C@@H]1[C@@]24OO3 [ATZ4, (S)-N4-(tert-butyl)-N1-(2-(2′,4-difluoro-[1,1′-biphenyl]-3-carboxamido)ethyl)-2-(4-(2-((3R,5aS,6R,8aS,9R,10R,12R,12aR)-3,6,9-trimethyldecahydro-12H-3,12-epoxy[1,2]dioxepino[4,3-i]isochromen-10-yl)acetamido)butanamido)succinamide]
inhibition of Pf20S β5 labeling by MV151 after 6 h pulse and washing [1]: similarly effective
times more potent than ART1 against Dd2 (Pf Dd2^WT; EC50 ratio): 10 times
EC50 (Pf Dd2^WT; Plasmodium falciparum, DD2, Erythrocyte, 72 h, read-out: EC50 Pf Dd2^WT): 4.3 ± 1.3 nM
blocking of MV151 labeling of β5 (Pf20Sβ5^A49S): prevented PI01 and ATZ4 from inhibiting
inhibition of Pf20S β5 labeling by MV151 after 6 h pulse and washing [2]: similarly effective
EC50 (HepG2 cells): 9400 nM
fold improvement over PI01 against Dd2β6^A117D (Dd2β6^A117D): ≥ 5 fold
fold more resistant / reduced potency, Dd2β6^A117D versus parental Dd2 (Dd2β6^A117D; EC50 ratio): ≤ 2.9 fold
EC50 (Dd2β6^A117D; Plasmodium falciparum, 72 h, read-out: EC50 Dd2β6^A117D): 6.7 ± 2.2 nM
fold improvement over PI01 against Dd2β5^A49S (Dd2β5^A49S): > 100 fold
fold more resistant / reduced potency, Dd2β5^A49S versus parental Dd2 (Dd2β5^A49S; EC50 ratio): ≤ 3.6 fold
EC50 (Dd2β5^A49S; Plasmodium falciparum, 72 h, read-out: EC50 Dd2β5^A49S): 5.9 ± 1.9 nM
IC50 (human i-20S β5i): 200 ± 57 nM
IC50 (human c-20S β5c): 890 ± 140 nM
susceptibility of DHA-resistant clones compared with WT Dd2 [3]: equally susceptible
IC50 (Pf20S β5): 4.3 ± 0.9 nM
activity against Pf20S (Pf20S β5; Pf20S β5): potency comparable with that of PI01
mice with positive blood smear on day 6 [4]: 0%
mice with positive blood smear on day 8 [4]: 0%
mice with positive blood smear on day 10 [4]: 60%
potency across Dd2, Dd2β6^A117D, Dd2K13^R539T and Dd2β6^A117DK13^R539T (Dd2β6^A117DK13^R539T): equipotent
blocking of MV151 labeling of β5 [5]: dose dependently blocked labeling of β5
blocking of MV151 labeling of β5 (Pf20Sβ6^A117D): prevented PI01 and ATZ4 from inhibiting
effect on parasite load (P. berghei ANKA lux; 10 mg/kg i.p. once daily day 3 to day 6, luminescence on day 7): no detectable effect
decrease in parasite load (P. berghei ANKA lux; 25 mg/kg i.p. once daily day 3 to day 6, luminescence on day 7): 1.2 log10
decrease in parasite load (P. berghei ANKA lux; 50 mg/kg i.p. once daily day 3 to day 6, luminescence on day 7, to below the limit of detection): > 3 log10
